Laboratory results taken from publication PMC12297526 (Communications Chemistry, 2025).
Where two headings read alike, the source gives them in different places. One block for each molecule: values may come before it.

Experiments:
[1] = 0.1 M KCl; ref 4 (supplement), 15; cited from earlier work
[2] = cited from earlier work; for pMn: 11 (supplement), 8, 17, 18, 34
[3] = Zn; assay type: physicochemical; settings: pH = 6.0, 25 mM Zn(II), 37 °C, 1 mM complex; mean ± SD, n = 3
[4] = log P estimation by UPLC retention time; assay type: physicochemical; settings: estimated from UPLC retention time with calibration standards
Method in brief: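 Complexes and standards (DMSO, DMF, pyridine, phenol, nitrobenzene) run on reversed-phase UPLC. C18, 2.5 μm, 2.1 × 100 mm column; 10 mM ammonium acetate/ACN gradient at 0.4 mL min−1. Calibration of log TR against known log P for the standards; complex log P read from its retention time.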

[5] = pH-potentiometric titration, thermodynamic stability constants of Mn; assay type: physicochemical; settings: for log KMnL: I = 0.1 M KCl, 25 °C, mean ± SD, n = 3
Method in brief: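 Ligand and Mn(II) (1.05:1 molar) in 0.1 M KCl titrated with 0.5 M NaOH from pH 1.7 to 12.0 at 25 °C under nitrogen. MnCl2 stock held at pH 6 and calibrated by ICP-MS. Data fitted for stability constants and speciation; titrations in triplicate. pMn calculated at pH 7.4.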

[6] = pH 7.4, 25 °C, [Cu(II)] = 10^-5 M; cited from earlier work
[7] = test system: normal BALB/c mice; test: In vivo T1-weighted MRI of normal mice, 3.0 T clinical scanner; settings: intravenous, 0.05 mmol kg^−1
Method in brief: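 Male BALB/c mice (25 ± 3 g) anaesthetised with avertin (0.6 mL per 20 g) and imaged in a mouse coil at 3.0 T. Coronal and transverse T1-weighted baseline scans taken, then complex given i.v. in PBS pH 7.4 at 0.05 mmol kg−1 and scanning continued ~30 min. Relative enhancement = (SIpost – SIpre)/SIpre × 100% from ROIs on liver and kidney.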

[8] = Solubility in pure water; assay type: physicochemical; settings: 25 °C
[9] = 20 MHz, 298 K; cited from earlier work
[10] = complexes with heptadentate ligands

Molecule: O=C(O)CN1CCNCCN(CC(=O)O)CCNCC1 [1,7-DO2A]
Σ log KiH [1]: 28.05

Molecule: O=C(O)CN1CCNCCN(CC(=O)O)CCN(CC(=O)O)CC1 [DO3A]
log KMnL [2, 10]: 16.55

t1/2 (dissociation half-life) [3]: 0.25 h
Molecule: CCOc1ccc(C[C@@H](CN(CCN(CC(=O)[O-])CC(=O)[O-])CC(=O)[O-])N(CC(=O)[O-])CC(=O)[O-])cc1.[Gd+3].[Na+].[Na+] [Gd(EOB-DTPA)]

log P [4]: 0.57
log KMnL [5]: 15.5
pMn ([5]; pH 7.4, [Mn(II)] = [L] = 10^−5 M): 7.20
Solubility [8]: 260 mg/mL
Molecule: O=C([O-])CN1CCNCCNCCN(CC(=O)[O-])CC1.[Mn+2] [Mn(1,4-DO2A)]
log KMnL ([2]; introduction, Mn(1,4-DO2A) vs Mn(NOTA)): 16.1
half-life (t1/2) [6]: 48 h
excretion route / organ preference seen by MRI [7]: predominantly excreted through the renal route
^20r1 (relaxivity) [9]: 2.1 mM⁻¹ s⁻¹

log P [4]: 0.47
log KMnL [5]: 14.7
Molecule: O=C([O-])CN1CCNCCN(CC(=O)[O-])CCNCC1.[Mn+2] [Mn(1,7-DO2A)]

Molecule: O=C([O-])CN1CCNCCN(CC(=O)[O-])Cc2cccc(n2)C1.[Mn+2] [Mn(3,9-PC2A)]
pMn ([2]; 0.15 M NaCl): 8.64
log KMnL ([2]; 0.15 M NaCl, 11 (supplement), 17): 17.09
half-life (t1/2) [6]: 21 h

Molecule: O=C(O)CN1CCN(CC(=O)O)Cc2cccc(n2)CN(CC(=O)O)CC1 [PCTA]
log KMnL [2, 10]: 16.83

Molecule: Mn(EDTA)
pMn ([2]; 0.15 M NaCl): 7.83
half-life (t1/2) [6]: 0.08 h
